# Published values pooled from the literature.
# Each line is one published result; the experiments were not run side by side.
# Observed: microbial growth
Structure (SMILES),organism,assay,system,setting,MIC
Cc1ccc(C)n1-c1ccc(-c2nnco2)cc1,Saccharomyces cerevisiae,broth dilution,ATCC9763,,125 µg/mL
CNc1ccc(-c2nc(-c3ccc(Oc4ccccc4)cc3)no2)cc1,Clostridioides difficile,broth dilution,,48 h,8 µg/mL
C/C=C/C/C=C/CCC(=O)[C@H]1O[C@H]1C(N)=O,Saccharomyces cerevisiae,,,,10 to 12 µM
Cc1ccc(C)n1-c1ccc(-c2nnc(-c3ccc(N(C)C)cc3)[nH]2)cc1,Saccharomyces cerevisiae,broth dilution,ATCC9763,,62.5 µg/mL
O=[N+]([O-])c1cc(-c2nc(-c3ccc(Oc4ccc(C(F)(F)F)cc4)cc3)no2)cnc1O,Clostridioides difficile,broth dilution,ATCC43255,48 h,2 to 4 µg/mL
OC(Cn1cncn1)(Cn1cncn1)c1ccc(F)cc1F,Saccharomyces cerevisiae,,,,4 µg/mL
Oc1ccc(-c2nc(-c3ccc(Oc4ccccc4CBr)cc3)no2)cc1,Clostridioides difficile,broth dilution,ATCC43255,48 h,8 to 128 µg/mL
Cl.NCc1ccc(Oc2ccc(-c3noc(-c4ccc(O)cc4)n3)cc2)cc1,Clostridioides difficile,broth dilution,,48 h,6 µg/mL
CC/C(=C(\c1ccccc1)c1ccc(OCCN(C)C)cc1)c1ccccc1,Saccharomyces cerevisiae,,,,20 to 25 µM
Oc1ccc(-c2nc(-c3ccc(Oc4ccc(C(F)(F)F)cc4)cc3)no2)cc1F,Clostridioides difficile,broth dilution,ATCC43255,48 h,2 to 4 µg/mL
CC(=O)Nc1ccc(-c2nc(-c3ccc(Oc4ccccc4)cc3)no2)cc1,Clostridioides difficile,broth dilution,,48 h,> 50 µg/mL
Cc1ccc(C)n1-c1ccc(-c2nnc(-c3cccc([N+](=O)[O-])c3)[nH]2)cc1,Saccharomyces cerevisiae,broth dilution,ATCC9763,,31.2 µg/mL
O=[N+]([O-])c1ccc(-c2nc(-c3ccc(Oc4ccccc4)cc3)no2)cc1,Clostridioides difficile,broth dilution,,48 h,8 µg/mL
Cc1ccc(C)n1-c1ccc(-c2nnc(-c3ccc(O)cc3)[nH]2)cc1,Saccharomyces cerevisiae,broth dilution,ATCC9763,,31.2 µg/mL
Cc1ncc([N+](=O)[O-])n1CCO,Clostridioides difficile,broth dilution,R20291,,> 0.5 µg/mL
Cc1cc(=O)[nH]n1C(=O)c1ccc(-n2c(C)ccc2C)cc1,Saccharomyces cerevisiae,broth dilution,ATCC9763,,250 µg/mL
O=C(O)Cc1ccccc1Oc1ccc(-c2noc(-c3ccc(O)cc3)n2)cc1,Clostridioides difficile,broth dilution,,48 h,> 50 µg/mL
